Consider three compounds from ChEMBL document CHEMBL4177600, “Identification of novel PI3K inhibitors through a scaffold hopping strategy” (Bioorg Med Chem Lett, 2017).

The Tmax is the time at which the peak concentration occurs. For orientation: Cmax means the maximum level reached in the sampled fluid or tissue. One may read the AUC(0-inf) as total exposure, with the tail of the curve extrapolated. In general, half-life refers to the time in which the quantity being followed falls by half. Low values mean rapid decline, high ones slow decline. As a reminder, the bioavailability is dose-corrected exposure relative to a reference, in per cent. One may read the EC50 as the concentration at which the effect is half-maximal. Low readings indicate greater potency, high ones weaker potency. By clearance is commonly meant a measure of how efficiently the substance is removed, as volume per time. Higher therefore signals efficient removal. Broadly, the Vd is the apparent volume that relates the amount in the body to the concentration in plasma or blood. High values mean extensive tissue distribution, low ones confinement near the circulation.

Data set [1] in a line: Tmax in BALB-C mouse at 10 mg/kg, po by LC-MS/MS analysis. In kind it is ADME, organism-based. The note with it: in vivo. The method, boiled down:
(§1)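 BALB-C mice dosed IV in 10% NMP/50% PEG300/40% saline or PO in 10% NMP/90% PEG300. Plasma sampled at 6 (IV) or 8 (PO) time points and quantified by LC/MS/MS. Parameters come from a bicompartmental model fit; values are means of 3 independent samples. Plasma levels were compared with AKT-P EC50 from U2OS cells converted to ng/ml.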

The nature of data set [2]: Cmax in BALB-C mouse at 10 mg/kg, po by LC-MS/MS analysis. In kind it is ADME, organism-based. Also on record: dose 10 mg/kg, route oral. As to conditions: in vivo. The method, boiled down:
(§2)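 BALB-C mice dosed IV (10% NMP/50% PEG300/40% saline) or PO (10% NMP/90% PEG300). Plasma sampled at 6 (IV) or 8 (PO) time points; compound measured by LC/MS/MS. Parameters from bicompartmental model fit; each value is the mean of 3 independent samples.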

Data set [3] deals with Mus musculus. The data set can be described thus: Time at which plasma concentration stays above cellular EC50 for inhibition of AKT phosphorylation in BALB-C mouse at 10 mg/kg, po measured up to 24 hrs by LC-MS/MS analysis. The note with it: in vivo. In kind it is organism-based. The method in brief: as §1
A short description of data set [4]: Cmax in BALB-C mouse at 5 mg/kg, po by LC-MS/MS analysis. Also on record: dose 5 mg/kg, route oral. As to conditions: in vivo. In kind it is ADME, organism-based. The method in brief:
as §2

The nature of data set [5]: AUC (infinity) in BALB-C mouse at 5 mg/kg, po by LC-MS/MS analysis. In kind it is ADME, organism-based. Also on record: dose 5 mg/kg, route oral, time infinity. The note with it: in vivo. The method in brief:
as §2

A short description of data set [6]: Half-life in BALB-C mouse at 5 mg/kg, po by LC-MS/MS analysis. In kind it is ADME, organism-based. The note with it: in vivo. The method, boiled down:
as §2

Data set [7] can be described thus: Oral bioavailability in BALB-C mouse at 5 mg/kg by LC-MS/MS analysis. Format: ADME, organism-based. As to conditions: in vivo. The method, boiled down: as §1
For data set [8], the system named is U2OS. The experiment in a line: Inhibition of AKT phosphorylation in human U2OS cells.
A short description of data set [9]: Clearance in BALB-C mouse at 3 mg/kg, iv by LC-MS/MS analysis. Format: ADME, organism-based. The note with it: in vivo. The method, boiled down:
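Mice (BALB-C) given IV dose in 10% NMP/50% PEG300/40% saline; plasma sampled at 6 times, levels by LC/MS/MS.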

A short description of data set [10]: Volume of distribution in BALB-C mouse at 3 mg/kg, iv by LC-MS/MS analysis. Format: ADME, organism-based. As to conditions: in vivo. The method, boiled down:
as §1

The nature of data set [11]: AUC (infinity) in BALB-C mouse at 3 mg/kg, iv by LC-MS/MS analysis. The note with it: in vivo. In kind it is ADME, organism-based. Also on record: dose 3 mg/kg, time infinity, route intravenous. The method, boiled down: as §2
Data set [12] in a line: Tmax in BALB-C mouse at 9 mg/kg, po by LC-MS/MS analysis. Format: ADME, organism-based. As to conditions: in vivo. The method, boiled down:
as §1

Data set [13] in a line: Cmax in BALB-C mouse at 9 mg/kg, po by LC-MS/MS analysis. In kind it is ADME, organism-based. The arrangement: dose 9 mg/kg, route oral. As to conditions: in vivo. The method in brief:
as §2

Data set [14] can be described thus: Half-life in BALB-C mouse at 9 mg/kg, po by LC-MS/MS analysis. Format: ADME, organism-based. As to conditions: in vivo. The method in brief:
as §2

A short description of data set [15]: Oral bioavailability in BALB-C mouse at 9 mg/kg by LC-MS/MS analysis. The note with it: in vivo. In kind it is ADME, organism-based. The method in brief: as §1
Data set [16] concerns Mus musculus. The experiment in a line: Clearance in BALB-C mouse at 3 mg/kg, iv by LC-MS/MS analysis relative to hepatic blood flow. Format: ADME, organism-based. As to conditions: in vivo.
Data set [17] deals with U2OS. The data set can be described thus: Inhibition of AKT phosphorylation in human U2OS cells. This is another data set of the same source.

Values after ≈ are worked out from the molar mass of the structure shown.

Take `CS(=O)(=O)N1CCN(Cc2nc3c(N4CCOCC4)nc(-c4cnc(N)nc4)cn3n2)CC1`: in [1], the Tmax is 1 h. The Cmax in data set [2] was determined as 674 ng/mL. In [3], this compound showed a Time above 12 h.
For the compound `CS(=O)(=O)N1CCN(Cc2nc3c(N4CCOCC4)nc(-c4cnc(N)nc4)c(Cl)n3n2)CC1`, the Cmax in data set [4] was determined as 1050 ng/mL. This compound came in with a total exposure AUC(0-inf) in [5] of 5650 ng·h/mL. For the same compound, in [6], the half-life is 2.7 h. Besides, the bioavailability in [7] stood at 73.1%. In addition, the EC50 in data set [8] was found to be 0.03491 µg/mL (≈ 0.0686 µM).
Turning to `CS(=O)(=O)N1CCN(Cc2cc3c(N4CCOCC4)nc(-c4cnc(N)nc4)cn3n2)CC1`, the clearance in [9] was 10.8 mL/min/kg. The Vd in [10] came out at 0.6 L/kg. In addition, the area under the curve AUC(0-inf) in data set [11] was determined as 5820 ng·h/mL. Moreover, in data set [12], the Tmax worked out at 1 h. In addition, the peak level in data set [13] (Cmax) was 938 ng/mL. In addition, in data set [14], the half-life was 2.84 h. The same compound displayed a bioavailability in [15] of 29.5%. In data set [16], the CL is listed as below 50%. Besides, the EC50 in [17] came to 0.01444 µg/mL (≈ 0.0305 µM).
